The subject of data set [1] is Hepatitis B virus. The data set is described as follows: Antiviral activity against HBV infected in human HepG2-NTCP cells assessed as reduction in HBV viral transcription at 10 uM cells inoculated with virus for 4 hrs at room temperature and 37 degree C for 24 hrs followed inoculum changed with PMM medium for every 2 days until day 5 post infection by DIG-labelled GAPDH based northern blot analysis. The class given is functional, organism-based. The note with it: time 28.0 hrs. Put shortly: (§1)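 Infected HepG2-NTCP cells given compound either with the HBV inoculum or at dpi 3–5; RNA extracted with TRIzol, run on 1.0% agarose–formaldehyde/MOPS gel. Northern blot as for Southern, probed with DIG-labelled full-length HBV genome plus DIG-labelled GAPDH probe.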

The subject of data set [2] is Hepatitis delta virus. Kind of data set: Antiviral activity against HDV infected in NTCP-edited FVB mouse assessed as decrease in viral RNA levels in liver at 30 mg/kg, po administered for 8 days via gavage followed by HDV challenge at day 2 and measured at day 8 post infection by qPCR analysis. The note with it: time 8.0 day.
Data set [3] can be described thus: Intrinsic clearance in human liver microsomes at 1 uM preincubated for 5 mins followed by NADPH addition and measured upto 60 mins by LC-MS analysis. The class given is ADME, Microsome. The note with it: read-out: CLH. The procedure, abridged: (§2)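 Human or mouse liver microsomes, final 1 mg/mL in 0.05 M phosphate buffer pH 7.4; compound final 1 μM, preincubated 37 °C 5 min, started with 1 mM NADPH; sampled at 0, 5, 15, 30, 60 min, methanol quench, −20 °C 1 h, centrifuged, supernatant by LC–MS.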
In general terms: Liver microsomes are vesicles of endoplasmic reticulum, rich in cytochrome P450 enzymes.

The nature of data set [4]: Half life in C57BL/6 mouse at 10 mg/kg, po. It counts as ADME, organism-based. The note with it: in vivo. The procedure, abridged: (§3)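 Male C57BL/6 mice (n = 3), single dose IV 5 mg/kg, IP 10 mg/kg or PO 10 mg/kg in DMSO:cremophor:0.9% NaCl 5:5:90; plasma parameters reported as means.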
Data set [5] in a line: Tmax in C57BL/6 mouse at 10 mg/kg, po. The note with it: in vivo. It counts as ADME, organism-based. The procedure, abridged: as §3
The nature of data set [6]: Tmax in C57BL/6 mouse at 10 mg/kg, ip. It counts as ADME, organism-based. The note with it: in vivo. The procedure, abridged: as §3
A short description of data set [7]: AUC (0 to infinity) in C57BL/6 mouse at 10 mg/kg, ip. It counts as ADME, organism-based. The note with it: in vivo. On the set-up: time infinity, route intraperitoneal, dose 10 mg/kg. Put shortly: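 Male C57BL/6 mice, n = 3, dosed IV at 5 mg/kg, IP at 10 mg/kg or by oral gavage (PO) at 10 mg/kg. All doses formulated in DMSO:cremophor:0.9% NaCl = 5:5:90. AUC from time zero to infinity (h*ng/mL) was derived from plasma drug levels and is reported as the mean of the males.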

Data set [8] is described as follows: Immunosuppressive activity in C57B/L mouse spleen T cells assessed as inhibition of anti-CD3 induced T cell proliferation incubated for 48 hrs by CFSE staining based flow cytometric analysis. The class given is tissue-based. The procedure, abridged: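 Spleen T cells from adult C57B/L mouse, CFSE-labelled, cultured in RPMI-1640 on anti-CD3-coated wells with compound or DMSO; stained with PE-anti-CD4 before flow cytometric proliferation analysis. Legend gives 48 h stimulation, methods 72 h; 2 μM compounds.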
(A flow cytometer gives signals particle by particle.)

Data set [9] is described as follows: Cmax in C57BL/6 mouse at 10 mg/kg, po. The note with it: in vivo. On the set-up: route oral, dose 10 mg/kg. The class given is ADME, organism-based. The procedure, abridged: as §3
Data set [10] relates to Hepatitis delta virus. Kind of data set: Antiviral activity against HDV infected in human HepG2-NTCP cells assessed as reduction in HDV delta Ag measured 5 days post infection by DAPI staining based immunofluorescence assay relative to control. It counts as functional, cell-based. The note with it: time 5.0 day. The procedure, abridged: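 HepG2-NTCP cells infected with HDV in presence of compound; delta antigen stained at dpi 5 with FITC-labelled anti-delta antibody, nuclei with DAPI; high-content imaging and image analysis give infection ratio relative to DMSO control.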

Data set [11] can be described thus: Intrinsic clearance in mouse liver microsomes at 1 uM preincubated for 5 mins followed by NADPH addition and measured upto 60 mins by LC-MS analysis. The class given is ADME, Microsome. The note with it: read-out: CLH. The procedure, abridged: as §2
Data set [12] can be described thus: Bioavailability in C57BL/6 mouse at 10 mg/kg, ip. It counts as ADME, organism-based. The note with it: in vivo. Put shortly: as §3
The nature of data set [13]: Clearance in C57BL/6 mouse at 5 mg/kg, iv. The note with it: in vivo. It counts as ADME, organism-based. Put shortly: as §3
The target in data set [14] is T1, Ileal sodium/bile acid cotransporter (Homo sapiens, UniProt Q12908).
T1 sequence (Q12908 whole entry): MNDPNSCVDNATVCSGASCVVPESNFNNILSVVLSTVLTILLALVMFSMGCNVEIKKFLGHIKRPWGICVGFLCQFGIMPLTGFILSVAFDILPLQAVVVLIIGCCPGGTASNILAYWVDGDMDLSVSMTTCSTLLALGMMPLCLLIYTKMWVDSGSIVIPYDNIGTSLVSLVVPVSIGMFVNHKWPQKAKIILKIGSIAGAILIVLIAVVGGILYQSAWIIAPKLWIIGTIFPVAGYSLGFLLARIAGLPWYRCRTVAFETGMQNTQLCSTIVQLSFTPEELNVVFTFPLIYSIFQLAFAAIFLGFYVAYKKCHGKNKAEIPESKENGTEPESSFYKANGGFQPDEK
The data set is described as follows: Inhibition of human ASBT.

Data set [15] deals with Hepatitis B virus. The data set is described as follows: Antiviral activity against HBV infected in human HepG2-NTCP cells assessed as reduction in HBeAg secretion cells inoculated with virus for 4 hrs at room temperature and 37 degree C for 24 hrs followed inoculum changed with PMM medium for every 2 days until day 5 post infection by ELISA. The class given is functional, organism-based.

Data set [16] relates to Hepatitis B virus. The data set is described as follows: Antiviral activity against HBV infected in primary human hepatocytes. The note with it: Hepatocyte. It counts as functional, organism-based.
The test system of data set [17] is Hepatitis B virus. The data set is described as follows: Antiviral activity against HBV genotype B infected in human HepG2-NTCP cells assessed as reduction in HBeAg secretion at 2 uM cells inoculated with virus for 4 hrs at room temperature and 37 degree C for 24 hrs followed inoculum changed with PMM medium for every 2 days until day 5 post infection by ELISA. The note with it: time 28.0 hrs. The class given is functional, organism-based. The procedure, abridged: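 HepG2-NTCP cells seeded 4–6 h, then primary maintenance medium 20–24 h; virus inoculum plus compound dilutions 4 h at room temperature, then 37 °C 24 h; medium changed every 2 days to PMM with 2% FBS until day 5 post infection. Secreted HBeAg measured by ELISA; IC50 by nonlinear regression from six or more points, three repeats.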

Data set [18] is described as follows: Cmax in C57BL/6 mouse at 10 mg/kg, ip. It counts as ADME, organism-based. The note with it: in vivo. On the set-up: route intraperitoneal, dose 10 mg/kg. Put shortly:
as §3

Data set [19] has as its system Hepatitis B virus. The data set is described as follows: Antiviral activity against HBV infected in human HepG2-NTCP cells assessed as reduction in HBV viral transcription at 10 uM treated 3 days post infection by northern blot analysis. It counts as functional, organism-based. The note with it: time 3.0 day. The procedure, abridged:
as §1

Calls of active or inactive are those of the source. No cut-off for these calls is given here.

Regarding `CC[C@@H]1NC(=O)[C@H]([C@@H]2O[C@@H](Sc3cccc(OCc4ccccc4)c3)C[C@H]2C)N(C)C(=O)[C@H](C(C)C)N(C)C(=O)[C@H](CC(C)C)N(C)C(=O)[C@H](CC(C)C)N(C)C(=O)[C@@H](C)NC(=O)[C@H](C)NC(=O)[C@H](CC(C)C)N(C)C(=O)[C@H](C(C)C)NC(=O)[C@H](CC(C)C)N(C)C(=O)CN(C)C1=O`, the outcome with Hepatitis B virus [1], with Hepatitis delta virus [2] and in the data set with Hepatitis B virus [17] was Active. Further, the results for the microsomal CLint at 1 µM in [3] and in [11] were 8 µL/min/mg and 4.1 µL/min/mg, respectively. For the same compound, in data set [4], the half-life (in general, the time in which the quantity being followed falls by half) was 5.65 h. The results for the Tmax in data set [5] and in [6] were 1 h and 2 h, respectively. Further, the AUC(0-inf) (as a rule, total exposure, with the tail of the curve extrapolated) in data set [7] was determined as 87400 ng·h/mL. Moreover, the Activity result is “Non-Toxic” in data set [8] and “Dose-dependent effect” in the data set on Hepatitis delta virus [10]. Moreover, the Cmax (commonly the maximum level reached in the sampled fluid or tissue) in data set [9] amounted to 2290 ng/mL; in [18], 12400 ng/mL. In data set [12], the bioavailability was 110%. The clearance (as a rule, the rate of elimination divided by the concentration) in [13] was 2.1 mL/min/kg. Besides, the “inhibition (INH)” value in [14] is listed as “Not Active”. The values for the IC50 in the data set on Hepatitis B virus [15] and in the data set on Hepatitis B virus [16] were 110 nM and 59 nM, respectively. In addition, the outcome in the data set with Hepatitis B virus [19] was inactive.

The values are drawn from ChEMBL document CHEMBL4706643 (J Med Chem, 2021).
